{"source": "paper PMC6668347", "about": "(Bioorganic & medicinal chemistry, 2017)", "key": {"[1]": {"tested_on": "LC3B-II", "experiment": "Autophagy assay", "type": "cell-based", "details": "for LC3B-II levels: 4 h, 6 at 5 μM, BafA1 at 100 nM, versus DMSO", "in_short": "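MDA-MB-231 or MDA-MB-468 cells in DMEM with 10% FBS at 37 °C, 5% CO2, treated 4 h with test compound or DMSO vehicle. Hypoxia (1% O2) served as the autophagy positive control. Bafilomycin A1 (100 nM) was added 4 h before harvest. Cells were lysed in NP40 buffer with protease and phosphatase inhibitors, run on SDS-PAGE and transferred to PVDF. Blots were probed overnight at 4 °C with anti-LC3B (1:3000), then HRP secondary (1:10,000), with ECL detection of LC3B-I and LC3B-II.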"}, "[2]": {"molecular_target": "MELK (Homo sapiens, UniProt Q14680)", "sequence (Q14680 whole entry)": "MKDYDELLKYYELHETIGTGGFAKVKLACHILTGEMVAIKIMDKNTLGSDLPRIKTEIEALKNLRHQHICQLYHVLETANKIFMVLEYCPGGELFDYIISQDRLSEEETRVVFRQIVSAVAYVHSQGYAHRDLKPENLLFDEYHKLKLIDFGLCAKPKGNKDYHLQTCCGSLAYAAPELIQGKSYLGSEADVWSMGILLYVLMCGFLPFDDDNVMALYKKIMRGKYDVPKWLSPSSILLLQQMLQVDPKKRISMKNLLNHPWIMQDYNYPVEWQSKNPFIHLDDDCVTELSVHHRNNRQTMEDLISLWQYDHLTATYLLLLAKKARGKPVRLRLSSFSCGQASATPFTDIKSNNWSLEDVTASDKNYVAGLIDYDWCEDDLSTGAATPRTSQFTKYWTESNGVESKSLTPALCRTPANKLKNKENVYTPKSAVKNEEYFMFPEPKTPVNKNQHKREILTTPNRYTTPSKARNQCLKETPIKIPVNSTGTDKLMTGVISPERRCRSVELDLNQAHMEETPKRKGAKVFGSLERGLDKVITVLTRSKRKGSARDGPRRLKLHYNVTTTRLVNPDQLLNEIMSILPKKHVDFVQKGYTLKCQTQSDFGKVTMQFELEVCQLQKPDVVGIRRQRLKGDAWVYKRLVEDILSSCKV", "experiment": "MELK kinase activity inhibition", "type": "biochemical", "details": "for change of MELK IC50 / activity relative to parent compound 6: weaker than 6 (higher IC50)"}, "[3]": {"molecular_target": "T1, BMX/ETK (Homo sapiens, UniProt P51813)", "T1 sequence (P51813 1-675)": "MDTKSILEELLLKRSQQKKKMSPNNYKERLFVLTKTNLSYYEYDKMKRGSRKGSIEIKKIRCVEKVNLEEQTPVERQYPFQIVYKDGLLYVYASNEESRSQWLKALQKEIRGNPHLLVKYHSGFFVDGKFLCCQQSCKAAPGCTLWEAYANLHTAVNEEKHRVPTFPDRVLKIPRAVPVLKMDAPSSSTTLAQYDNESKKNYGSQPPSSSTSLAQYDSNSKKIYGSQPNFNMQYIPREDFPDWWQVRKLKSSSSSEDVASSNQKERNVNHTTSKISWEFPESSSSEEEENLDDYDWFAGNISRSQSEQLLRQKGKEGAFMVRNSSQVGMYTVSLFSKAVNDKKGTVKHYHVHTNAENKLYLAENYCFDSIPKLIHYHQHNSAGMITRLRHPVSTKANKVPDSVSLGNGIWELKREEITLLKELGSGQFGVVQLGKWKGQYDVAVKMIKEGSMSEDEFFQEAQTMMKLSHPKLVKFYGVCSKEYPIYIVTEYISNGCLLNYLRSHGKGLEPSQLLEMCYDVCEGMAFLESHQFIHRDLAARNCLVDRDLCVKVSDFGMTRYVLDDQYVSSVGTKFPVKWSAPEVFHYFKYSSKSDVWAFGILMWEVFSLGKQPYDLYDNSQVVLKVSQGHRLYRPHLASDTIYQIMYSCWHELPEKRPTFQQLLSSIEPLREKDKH", "experiment": "Kinase panel IC50, BMX/ETK", "type": "biochemical"}, "[4]": {"molecular_target": "JAK1 (Homo sapiens, UniProt P23458)", "sequence (P23458 whole entry)": "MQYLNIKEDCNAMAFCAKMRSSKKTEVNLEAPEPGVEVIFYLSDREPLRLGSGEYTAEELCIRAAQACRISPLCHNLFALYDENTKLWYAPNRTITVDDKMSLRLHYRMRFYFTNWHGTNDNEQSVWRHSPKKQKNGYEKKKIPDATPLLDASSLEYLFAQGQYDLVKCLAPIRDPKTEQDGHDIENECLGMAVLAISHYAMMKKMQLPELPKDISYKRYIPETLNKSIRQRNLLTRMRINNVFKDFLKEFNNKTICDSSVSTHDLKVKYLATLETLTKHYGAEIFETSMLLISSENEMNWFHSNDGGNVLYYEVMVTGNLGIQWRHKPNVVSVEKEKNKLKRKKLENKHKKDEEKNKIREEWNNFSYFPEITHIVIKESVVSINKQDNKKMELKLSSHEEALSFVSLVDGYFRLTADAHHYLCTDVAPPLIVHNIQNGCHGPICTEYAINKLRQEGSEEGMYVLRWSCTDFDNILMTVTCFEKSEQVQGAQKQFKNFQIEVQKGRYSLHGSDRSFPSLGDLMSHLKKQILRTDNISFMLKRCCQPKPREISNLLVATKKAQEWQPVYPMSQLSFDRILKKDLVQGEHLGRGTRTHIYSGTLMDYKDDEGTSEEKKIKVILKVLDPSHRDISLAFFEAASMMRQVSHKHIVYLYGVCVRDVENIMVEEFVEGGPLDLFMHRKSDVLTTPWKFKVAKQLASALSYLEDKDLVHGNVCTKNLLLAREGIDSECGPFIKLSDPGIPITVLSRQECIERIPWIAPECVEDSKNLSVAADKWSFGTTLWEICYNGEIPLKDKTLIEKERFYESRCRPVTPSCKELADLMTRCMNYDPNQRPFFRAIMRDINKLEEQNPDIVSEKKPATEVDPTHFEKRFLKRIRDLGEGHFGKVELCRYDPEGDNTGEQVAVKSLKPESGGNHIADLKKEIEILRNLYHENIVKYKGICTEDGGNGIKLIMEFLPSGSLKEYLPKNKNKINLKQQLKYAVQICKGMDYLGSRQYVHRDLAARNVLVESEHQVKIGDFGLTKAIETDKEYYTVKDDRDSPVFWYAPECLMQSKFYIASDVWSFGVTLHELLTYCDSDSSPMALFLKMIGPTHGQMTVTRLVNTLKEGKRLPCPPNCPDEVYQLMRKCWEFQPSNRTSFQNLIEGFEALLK", "experiment": "JAK kinase activity, JAK1", "type": "biochemical"}, "[5]": {"molecular_target": "JAK2 (Homo sapiens, UniProt O60674)", "sequence (O60674 whole entry)": "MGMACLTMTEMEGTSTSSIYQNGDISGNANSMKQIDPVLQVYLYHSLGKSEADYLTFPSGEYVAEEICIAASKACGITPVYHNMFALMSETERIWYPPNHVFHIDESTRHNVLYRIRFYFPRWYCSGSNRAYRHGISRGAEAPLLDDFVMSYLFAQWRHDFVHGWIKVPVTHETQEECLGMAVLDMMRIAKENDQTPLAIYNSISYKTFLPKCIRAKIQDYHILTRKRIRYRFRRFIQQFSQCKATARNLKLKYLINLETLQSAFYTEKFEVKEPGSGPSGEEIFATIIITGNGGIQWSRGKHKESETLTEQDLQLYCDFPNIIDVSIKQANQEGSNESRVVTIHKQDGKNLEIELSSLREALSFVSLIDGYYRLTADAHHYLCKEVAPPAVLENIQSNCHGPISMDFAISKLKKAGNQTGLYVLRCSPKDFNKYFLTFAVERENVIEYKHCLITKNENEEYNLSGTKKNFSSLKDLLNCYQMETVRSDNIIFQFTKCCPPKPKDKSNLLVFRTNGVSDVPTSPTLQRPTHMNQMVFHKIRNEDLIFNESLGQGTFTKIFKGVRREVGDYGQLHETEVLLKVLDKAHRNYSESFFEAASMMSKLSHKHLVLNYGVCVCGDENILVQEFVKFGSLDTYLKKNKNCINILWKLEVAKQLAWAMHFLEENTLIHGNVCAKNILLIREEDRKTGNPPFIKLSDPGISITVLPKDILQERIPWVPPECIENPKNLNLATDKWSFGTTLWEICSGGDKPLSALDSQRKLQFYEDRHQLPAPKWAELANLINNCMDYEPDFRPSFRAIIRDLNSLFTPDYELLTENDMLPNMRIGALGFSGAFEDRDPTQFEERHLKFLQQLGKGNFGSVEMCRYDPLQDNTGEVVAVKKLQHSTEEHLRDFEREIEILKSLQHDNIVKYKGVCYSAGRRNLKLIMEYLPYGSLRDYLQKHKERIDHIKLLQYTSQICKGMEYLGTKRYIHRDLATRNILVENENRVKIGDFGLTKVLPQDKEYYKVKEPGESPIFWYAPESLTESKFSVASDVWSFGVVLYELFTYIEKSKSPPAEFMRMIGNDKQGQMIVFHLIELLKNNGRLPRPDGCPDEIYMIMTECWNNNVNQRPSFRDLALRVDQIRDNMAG", "experiment": "JAK kinase activity, JAK2", "type": "biochemical"}, "[6]": {"molecular_target": "T2, JAK3 (Homo sapiens, UniProt P52333)", "T2 sequence (P52333 1-1124)": "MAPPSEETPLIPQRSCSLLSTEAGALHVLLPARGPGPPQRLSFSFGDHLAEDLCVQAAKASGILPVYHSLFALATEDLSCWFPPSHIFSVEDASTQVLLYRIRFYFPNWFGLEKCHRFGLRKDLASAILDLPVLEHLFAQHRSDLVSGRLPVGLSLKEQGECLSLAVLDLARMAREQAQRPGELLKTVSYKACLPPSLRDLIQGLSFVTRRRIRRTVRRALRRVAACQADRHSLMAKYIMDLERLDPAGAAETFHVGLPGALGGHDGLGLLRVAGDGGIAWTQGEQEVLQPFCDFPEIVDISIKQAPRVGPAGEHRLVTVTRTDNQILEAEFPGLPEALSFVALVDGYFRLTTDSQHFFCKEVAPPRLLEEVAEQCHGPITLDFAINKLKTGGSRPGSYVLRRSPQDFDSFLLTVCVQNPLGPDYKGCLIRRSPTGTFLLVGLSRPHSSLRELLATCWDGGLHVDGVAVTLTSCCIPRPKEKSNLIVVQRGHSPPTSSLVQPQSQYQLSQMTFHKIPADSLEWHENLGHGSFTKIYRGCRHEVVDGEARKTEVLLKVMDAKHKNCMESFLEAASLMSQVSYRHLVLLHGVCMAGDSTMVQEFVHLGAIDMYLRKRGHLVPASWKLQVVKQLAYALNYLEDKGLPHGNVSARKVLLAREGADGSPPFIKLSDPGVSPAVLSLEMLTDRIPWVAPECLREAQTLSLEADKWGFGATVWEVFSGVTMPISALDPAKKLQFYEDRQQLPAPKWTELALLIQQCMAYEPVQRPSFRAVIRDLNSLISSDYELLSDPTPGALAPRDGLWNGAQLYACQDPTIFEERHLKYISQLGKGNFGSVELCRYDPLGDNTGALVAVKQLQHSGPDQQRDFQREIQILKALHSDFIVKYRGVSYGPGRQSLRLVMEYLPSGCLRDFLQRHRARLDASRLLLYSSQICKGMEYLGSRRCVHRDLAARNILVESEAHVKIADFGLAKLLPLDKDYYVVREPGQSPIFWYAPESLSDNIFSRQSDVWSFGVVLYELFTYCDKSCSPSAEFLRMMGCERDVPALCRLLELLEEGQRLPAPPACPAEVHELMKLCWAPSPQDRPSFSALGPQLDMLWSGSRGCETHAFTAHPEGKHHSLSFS", "experiment": "JAK kinase activity, JAK3", "type": "biochemical"}, "[7]": {"tested_on": "p21WAF1/CIP1", "experiment": "Western blot of p21 levels", "type": "cell-based", "details": "5 μM, from 4 h, sustained over 48 h"}, "[8]": {"tested_on": "cyclin A2", "experiment": "Western blot of cyclin A2 levels", "type": "cell-based", "details": "over 48 h"}, "[9]": {"tested_on": "p53", "experiment": "Western blot of p53 levels", "type": "cell-based"}, "[10]": {"tested_on": "phospho p53 (Ser15)", "experiment": "Western blot of p53 Ser15 phosphorylation", "type": "cell-based", "details": "MDA-MB-468 cells, over 48 h"}, "[11]": {"tested_on": "MDMX", "experiment": "Immunoblot of MDMX levels", "type": "cell-based", "details": "MDA-MB-231 cells, increasing concentration", "in_short": "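MDA-MB-231 cells (DMEM, 10% FBS, 37 °C, 5% CO2) were exposed to rising test compound concentrations. Whole-cell RIPA lysates with protease and phosphatase inhibitors were prepared, and 30 µg protein was resolved by 10% SDS-PAGE and moved to nitrocellulose. Blots were probed with primary antibody overnight at 4 °C, then with IRDye 800 anti-mouse or Alexa Fluor 680 anti-rabbit IgG for 1 h at RT. Bands were read by infrared imaging.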"}, "[12]": {"tested_on": "phospho STAT3 (Tyr705)", "experiment": "Western blot of STAT3 phosphorylation", "type": "cell-based"}, "[13]": {"tested_on": "phospho Akt", "experiment": "Western blot of Akt phosphorylation", "type": "cell-based"}, "[14]": {"tested_on": "survivin", "experiment": "Western blot of survivin levels", "type": "cell-based", "details": "sustained over 48 h"}, "[15]": {"tested_on": "Bcl-XL", "experiment": "Western blot of Bcl-XL levels", "type": "cell-based"}}, "note": "pIC50: −log10 of the molar value.", "data": [{"smiles": "CO/C1=C\\C(C)=C\\[C@@H](C)[C@@H](O)[C@@H](C)C/C(C)=C/C=C/[C@H](OC)[C@@H]([C@@H](C)[C@@H](O)[C@H](C)[C@@]2(O)C[C@@H](O)[C@H](C)[C@@H](C(C)C)O2)OC1=O", "note": "[BafA1, Bafilomycin A1, reference compound]", "values": [{"measurement": "LC3B-II levels", "setting": "[1]; MDA-MB-231 cells", "value": "more modest increase"}, {"measurement": "LC3B-II levels", "setting": "[1]; MDA-MB-468 cells", "value": "substantial increase"}]}, {"smiles": "CCN(CC)CCCC(C)Nc1nc(/C=C/c2c(Cl)cc(Cl)cc2Cl)nc2ccc(N)cc12", "note": "(stereo not shown) [Compound 6, (E)-N^4-(5-(diethylamino)pentan-2-yl)-2-(2,4,6-trichlorostyryl) quinazoline-4,6-diamine]", "values": [{"measurement": "pIC50", "setting": "[2]", "value": "~6.00"}, {"measurement": "pIC50", "setting": "[3]", "value": "~6.00"}, {"measurement": "inhibition of JAK kinase activity (JAK1)", "setting": "[4]", "value": "lack of inhibition"}, {"measurement": "inhibition of JAK kinase activity (JAK2)", "setting": "[5]", "value": "lack of inhibition"}, {"measurement": "inhibition of JAK kinase activity (JAK3)", "setting": "[6]", "value": "lack of inhibition"}, {"measurement": "p21WAF1/CIP1 level", "setting": "[7]; MDA-MB-231 cells", "value": "up-regulated"}, {"measurement": "p21WAF1/CIP1 level", "setting": "[7]; MDA-MB-468 cells", "value": "up-regulated"}, {"measurement": "cyclin A2 level", "setting": "[8]; MDA-MB-231 cells", "value": "down-regulated"}, {"measurement": "cyclin A2 level", "setting": "[8]; MDA-MB-468 cells", "value": "down-regulated"}, {"measurement": "p53 levels", "setting": "[9]; MDA-MB-231 cells", "value": "does not affect"}, {"measurement": "p53 levels", "setting": "[9]; MDA-MB-468 cells, over 48 h", "value": "no effect"}, {"measurement": "phosphorylation at Ser15 of p53", "setting": "[10]", "value": "inhibited"}, {"measurement": "MDMX levels", "setting": "[11]", "value": "increase"}, {"measurement": "STAT3 phosphorylation", "setting": "[12]; MDA-MB-231 cells, levels recover more slowly", "value": "inhibited"}, {"measurement": "STAT3 phosphorylation", "setting": "[12]; MDA-MB-468 cells", "value": "inhibited"}, {"measurement": "STAT3 phosphorylation, time course", "setting": "[12]; MDA-MB-468 cells, at 4 h, levels restored after 8 h", "value": "completely inhibited"}, {"measurement": "Akt phosphorylation", "setting": "[13]", "value": "no effect"}, {"measurement": "survivin level", "setting": "[14]; MDA-MB-231 cells", "value": "down-regulation"}, {"measurement": "survivin level", "setting": "[14]; MDA-MB-468 cells", "value": "down-regulation"}, {"measurement": "Bcl-XL expression", "setting": "[15]; MDA-MB-231 cells", "value": "reduced expression"}, {"measurement": "Bcl-XL expression", "setting": "[15]; MDA-MB-468 cells", "value": "reduced expression"}, {"measurement": "LC3B-II levels", "setting": "[1]; MDA-MB-231 cells", "value": "pronounced increase"}, {"measurement": "LC3B-II levels", "setting": "[1]; MDA-MB-468 cells", "value": "pronounced increase"}, {"measurement": "autophagic flux", "setting": "[1]; MDA-MB-468 or MDA-MB-231 cells, LC3B-II not further increased by co-treatment with BafA1", "value": "inhibiting autophagic flux"}]}, {"smiles": "CCN(CC)CCCCNc1nc(/C=C/c2c(Cl)cc(Cl)cc2Cl)nc2ccc(N)cc12", "note": "[Compound 18, (E)-N^4-(4-(diethylamino)butyl)-2-(2,4,6-trichlorostyryl) quinazoline-4,6-diamine]", "values": [{"measurement": "change of MELK IC50 / activity relative to parent compound 6", "setting": "[2]", "value": "little effect"}]}, {"smiles": "Nc1ccc2nc(/C=C/c3ccc(C(F)(F)F)cc3)nc(NCCCN3CCOCC3)c2c1", "note": "[Compound 20]", "values": [{"measurement": "change of MELK IC50 / activity relative to parent compound 6", "setting": "[2]", "value": "twofold reduction"}]}]}
